Compounds with a hit are over-represented: about 1.9% of the library has one in this group of screens.
PLC-gamma1 inh = PLC-gamma1 (human) inhibition, primary screen. P19174. purified PLC-gamma1, fluorogenic substrate, fluorescence. inhibition, % at 12.2 µM. 0.84% of 370,000 active; in the data active means inhibition above about 9.5%
sPLA2-III inh = Inhibits HGIII-sPLA2 liposome hydrolysis, primary screen; Q9NZ20; QFRET BODIPY PC-A2 liposome hydrolysis, fluorescence; inhibition, % at 12.2 µM; 0.56% of 370,000 active;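 active means inhibition above mean plus 3 SD of compounds lying within the high and low control bounds, cut at about 19% in these data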;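 further: 0% = median of test compound wells and 100% = no enzyme DMSO wells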
ARFGAP1 inh = inhibits rat ARF GTPase activating protein 1; Q62848; Arfgap1-stimulated ARF1 GTP hydrolysis, GDP FP detection; inhibition, % at 16.5 µM; 0.26% of 360,000 active; AID 651572;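 active means inhibition above a per-plate limit, mean inhibition of low control wells plus 3 SD, cut at about 25% in these data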;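 further: 0% = DMSO wells with enzyme and 100% = wells lacking Arfgap1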
Target sequence (Q62848 1-136 limits assumed): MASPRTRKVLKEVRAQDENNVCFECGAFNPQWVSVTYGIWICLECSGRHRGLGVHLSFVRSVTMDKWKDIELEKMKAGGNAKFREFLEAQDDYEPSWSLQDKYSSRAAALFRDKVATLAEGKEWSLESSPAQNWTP
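Material – truncated rat Arfgap1 GAP domain · Buffer or medium – HEPES-based buffer, pH 7.5 · Reagent – human ARF1(Δ1-17)-GTP substrate · Dosing – 16.5 µM single point, 1.26% DMSO · Schedule – GTP hydrolysis reaction 2 h at 25 °C · Technique – GDP detection by fluorescence polarization · Benchmarks – No-Arfgap1 wells (100%) versus DMSO full-reaction wells (0%) · Repeats – single replicate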
PLCb3 inh = inhibitors of human phospholipase C beta3; Q01970; Purified PLC-beta3, fluorogenic substrate, fluorescence; inhibition, % at 12.2 µM; 0.18% of 370,000 active; in the data active means inhibition above about 11%;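 further: 0% = median of compound wells on plate and 100% = full blocker control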
ASAP1 inh = blocks human ASAP1-stimulated Arf1 GTP hydrolysis. GDP FP detection. inhibition, % at 16.5 µM. 0.19% of 360,000 active. AID 624377; in the data active means inhibition above about 25%;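 further: 0% = vehicle with enzyme and substrate and 100% = no enzyme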
Target sequence (Q9ULH1 325-724 limits assumed): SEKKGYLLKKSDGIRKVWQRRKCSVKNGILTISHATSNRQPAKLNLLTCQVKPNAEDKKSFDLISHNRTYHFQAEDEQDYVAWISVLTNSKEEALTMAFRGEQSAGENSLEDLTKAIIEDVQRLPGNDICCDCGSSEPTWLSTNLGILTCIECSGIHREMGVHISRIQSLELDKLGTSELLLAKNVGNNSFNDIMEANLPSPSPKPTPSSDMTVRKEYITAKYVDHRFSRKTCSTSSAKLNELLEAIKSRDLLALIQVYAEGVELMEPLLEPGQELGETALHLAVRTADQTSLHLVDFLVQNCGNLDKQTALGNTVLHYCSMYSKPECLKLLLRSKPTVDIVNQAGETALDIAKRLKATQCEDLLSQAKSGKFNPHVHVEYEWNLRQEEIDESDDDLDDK
ASAP1 inh confirm = ASAP1 inhibition confirmed; ASAP1-stimulated Arf1 GTPase, GDP fluorescence polarization; shares compounds with ASAP1 inh; inhibition, % at 16.5 µM; 37% of 620 active;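 active means mean inhibition over triplicates exceeds the hit threshold derived for the earlier primary screening run, cut at about 25% in these data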
* marks the source's active call; other numbers are inactive results; i = inactive; / = no result shown.

SMILES	PLC-gamma1 inh	sPLA2-III inh	ARFGAP1 inh	PLCb3 inh	ASAP1 inh	ASAP1 inh confirm
CC(C)c1ccc(OCC(=O)Nc2ccc(S(=O)(=O)Nc3ccccn3)cc2)cc1	3	-11	4	1	25*	-4
Cc1ccc(NC(=O)c2ccc(NCc3ccco3)c([N+](=O)[O-])c2)cc1Cl	-1	1	11	1	26*	29*
Cc1ccccc1S(=O)(=O)Oc1ccc2ccc(O)cc2c1	-2	-106	6	-8	27*	17
CCO/C=C1/C(=O)N(Cc2ccccc2)C(=O)c2ccccc21	-7	7	18	-4	31*	/
COc1ccc(C(=O)c2c(C)c3cc(C)ccc3n2CC(O)CN2CCOCC2)cc1 (stereo not given)	-7	-14	-8	-13	26*	1
CC(=O)N1CCc2c1cccc2S(=O)(=O)NC(CC(C)C)C(=O)Nc1ccccc1C (stereo not given)	1	0	/	2	/	/
COc1ccc(N(C)S(=O)(=O)c2cccc(C(=O)NCc3ccc4c(c3)OCO4)c2)cc1	-1	-10	4	-2	25*	6
O=C([C@@H]1C[C@H]1c1ccccc1)N1CC[C@H]2[C@H](CCCN2Cc2cc(F)cc(F)c2)C1	-2	-2	/	0	/	/
COC[C@H]1CCCN1c1ccc2c(c1)O[C@H](C)CCN(C1CC1)S2(=O)=O	-1	-6	/	1	/	/
C=CCn1c(C)cc(-c2csc(NC)n2)c1C	-44	-8	0	-56	26*	5
O=C(NCC[C@@H]1CC[C@@H](NS(=O)(=O)Cc2ccccc2)[C@@H](CO)O1)C1CC1	1	0	2	3	26*	-1
O=C(NC1(C(F)(F)F)NC(=O)N(Cc2cccnc2)C1=O)c1ccncc1 (stereo not given)	-2	10	-6	0	0	/
CN(C)CCC(C(=O)c1ccccc1)c1cccnc1 (stereo not given)	-2	6	11	-3	11	/
CCOc1cc(/C=C2/NC(=S)NC2=O)ccc1OCc1ccc([N+](=O)[O-])cc1	0	6	2	1	29*	13
NC(=O)C1CCN(c2ncc(Br)s2)CC1	-9	-3	/	-11	/	/
CC[C@H](CO)Oc1cc(NCc2ccc(Cl)c(Cl)c2)c2ncn(C(C)C)c2c1	-2	-7	14	-3	26*	16
CCOC(=O)C1(CCOc2ccccc2)CCN(Cc2cc(OC)c(O)c(OC)c2)CC1	0	-21	1	-5	-3	/
COc1ccc(N2C(=O)[C@@H]3[C@H](C2=O)[C@H]2c4ccccc4C=CN2[C@@H]3C(C)=O)cc1	-8	-1	22	-13	49*	18
CCOC(=O)C1=CCN(S(=O)(=O)c2ccc(Br)cc2)C1c1cccc(Cl)c1 (stereo not given)	1	-7	4	-3	-6	/
CC(C)C[C@@H]1COc2cc(Br)ccc2S(=O)(=O)N1Cc1cn(Cc2ccco2)nn1	1	-2	/	2	/	/
S=C(Nc1ccc2nsnc2c1)N1CCCCC1	-180	0	22	-206	25*	0
CCOC(=O)c1ccc(Oc2cn[nH]c2-c2ccc(O)cc2O)cc1	3	-61	10	-5	27*	20
O=C1CCCC2=C1[C@@]1(O[C@H]3C=CC=CN23)C(=O)N(c2ccccc2)c2ccccc21	-4	-2	6	0	-8	/
CC(C)OC(=O)c1ccc(NCc2cc(O)ccc2O)cc1	-1	22*	6	-1	2	/
O=[N+]([O-])c1ccccc1/C=C/C1Nc2cccc3cccc(c23)N1	-1	7	/	-5	/	/
SMILES	PLC-gamma1 inh	sPLA2-III inh	ARFGAP1 inh	PLCb3 inh	ASAP1 inh	ASAP1 inh confirm
O=C1OC(Nc2cc(Br)cc3cccnc23)c2ccccc21 (stereo not given)	11*	2	9	-24	20	/
C/C(=N/NC(=O)c1nnn(-c2nonc2N)c1CSc1ccc(C)cc1)c1ccncc1	0	6	-8	4	0	/
Cc1ccccc1NC(=O)c1ccc2nccnc2c1	0	1	5	-6	0	/
CCC(C)N1CC(O)=C(c2nc3ccccc3[nH]2)C1=N (stereo not given)	1	14	6	-3	7	/
Cc1ccc(NC2=C(N3CCCCC3)C(=O)c3ccccc3C2=O)cc1	3	6	15	-2	28*	16
CCc1nnc(NC(=O)C2CCC(CNc3c(N4CCCCC4)c(=O)c3=O)CC2)s1 (stereo not given)	-1	3	5	-9	28*	0
O=C(NCc1ccncc1)C1COc2ccccc2O1 (stereo not given)	1	-7	2	-1	9	/
COc1ccc(OC)c(CN2C(=O)COc3ccccc3C2c2nnnn2C2CCCC2)c1 (stereo not given)	0	-2	/	2	/	/
C=CCn1c(-c2cccc3ccccc23)n[nH]c1=S	-5	15	5	-5	52*	-3
Cn1c(=O)c2cc(S(=O)(=O)N3CCN(c4ccc(F)cc4)CC3)ccc2n(C)c1=O	-1	3	/	2	/	/
O=C(Nc1ccc(NC(=S)NC(=O)c2ccco2)cc1)c1ccccc1	0	3	7	-3	12	/
O=C(Nc1ccc2c(c1)OCCO2)C(c1ccncc1)n1c(=O)c(-c2cc3ccccc3[nH]2)nc2ccccc21 (stereo not given)	i	-13	8	i	33*	16
CC(C)(C)OC(=O)N1CCC(N[C@@H](Cc2ccccc2)C(=O)NCCc2c[nH]c3ccccc23)(C(=O)NC2CCCCC2)CC1	8	-60	/	3	/	/
CCCCOC(=O)Sc1nc2ccccc2o1	0	5	-1	-2	25*	-1
CC(C)n1c(-c2ccc(C(C)(C)C)cc2)n[nH]c1=S	0	6	13	2	26*	6
CCOC(=O)[C@@]12CN(C(=O)OC(C)(C)C)CC=C1N(Cc1ccc(OC)cc1)C(=O)[C@H]2CC(=O)NCC12CC3CC(CC(C3)C1)C2	0	8	/	-4	/	/
COc1ccc2c(c1)CCCN2C(=O)C1CCCN(S(=O)(=O)c2ccc(Br)s2)C1 (stereo not given)	1	5	/	-1	/	/
O=C(CCC(=O)OCc1cccc([N+](=O)[O-])c1)Nc1ccc(F)cc1	5	0	0	-1	3	/
CC1OC(Nc2cccc3ccccc23)C(O)C(O)C1O (stereo not given)	-63	13	9	-83	26*	4
Cc1noc(C)c1NC(=O)N(C)C[C@H]1OCCCC[C@@H](C)Oc2ccc(NS(=O)(=O)c3ccccc3)cc2C(=O)N([C@H](C)CO)C[C@@H]1C	1	-9	6	-1	26*	0
CC(COc1cccc(C#N)c1)CN1CCC(C(O)(c2ccccc2)c2ccccc2)CC1 (stereo not given)	5	-10	/	9	/	/
O=C(Nc1cccnc1)c1ccc(Oc2ccccc2)cc1	0	-12	3	-1	-12	/

Screening data from PubChem BioAssay.
